# Results from ChEMBL document CHEMBL3132763, “Repurposing human Aurora kinase inhibitors as leads for anti-protozoan drug discovery” (Medchemcomm, 2014).
# Assays:
# [1] = system: Leishmania major; assay: Antiprotozoal activity against promastigote stage of Leishmania major assessed as growth inhibition after 44 hrs by AlamarBlue staining-based fluorescence assay; type: functional, organism-based
# [2] = system: Plasmodium falciparum; assay: Antiprotozoal activity against chloroquine-resistant Plasmodium falciparum W2 assessed as growth inhibition after 72 hrs by SYBR Green dye-based fluorescence assay; type: functional, organism-based; conditions: W2, 72 h
# In short: (§1)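 Laboratory strains (D6, TM91C235, W2) in long-term culture, late-ring/early-trophozoite stage, seeded into pre-dosed 384-well plates at 0.3% parasitemia and 2% hematocrit. Twelve two-fold dilutions from DMSO, final 0.5–10000 ng/ml, in duplicate or quadruplicate. Incubated 72 h at 37°C under 5% CO2/5% O2/90% N2. Lysis buffer with SYBR Green I (final 10x) added, then 24 h dark at room temperature. Fluorescence read; IC50/IC90 from sigmoidal variable-slope fit. Chloroquine 2000 ng/ml batch control.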
# [3] = system: Plasmodium falciparum; assay: Antiprotozoal activity against chloroquine-resistant Plasmodium falciparum C2B assessed as growth inhibition after 72 hrs by SYBR Green dye-based fluorescence assay; type: functional, organism-based
# [4] = Cytotoxicity against human HepG2 cells after 48 hrs by MTT assay; type: cell-based; conditions: read-out: TC50
# In short: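 HepG2 cells in supplemented MEM, 9570 cells/well, plated overnight at 37°C. Twelve 1.6-fold dilutions in duplicate, 57–10,000 ng/ml, 48 h. MTT added for 1 h at room temperature in the dark; formazan dissolved in acidified isopropanol; absorbance read. IC50 by sigmoidal variable-slope nonlinear regression; mefloquine served as plate control.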
# [5] = system: Trypanosoma brucei; assay: Antiprotozoal activity against Trypanosoma brucei 427 assessed as growth inhibition after 48 hrs by PrestoBlue-based fluorescence assay; type: functional, organism-based; conditions: Trypanosoma brucei, 427, 48 h
# In short: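 T. brucei brucei strain 427 at 5 × 10^3 cells/well in HMI-9 with compound; 37°C, 5% CO2, 48 h. PrestoBlue added for a further 4 h; fluorescence read at ex 530 / em 590 nm.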
# [6] = system: Plasmodium falciparum; assay: Antiprotozoal activity against Plasmodium falciparum D6 assessed as growth inhibition after 72 hrs by SYBR Green dye-based fluorescence assay; type: functional, organism-based; conditions: D6, 72 h; in short: as §1
# [7] = system: Leishmania major; assay: Antiprotozoal activity against intracellular amastigote stage of Leishmania major infected in mouse […] cells assessed as growth inhibition after 96 hrs by luciferase reporter gene assay; type: functional, organism-based
# In short: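 RAW 264.7 macrophages (10,000/well, DMEM/10% HIFBS, 24 h at 37°C) infected overnight with luciferase-expressing L. major promastigotes (100,000/well), then washed three times. Twelve two-fold dilutions in duplicate, final 0.5–10,000 ng/ml, 96 h at 37°C, 5% CO2. Luciferin added for 30 min; luminescence read. IC50 by sigmoidal variable-slope nonlinear regression.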
# [8] = system: Plasmodium falciparum; assay: Antiprotozoal activity against chloroquine/mefloquine/pyrimethamine-resistant Plasmodium falciparum C235 assessed as growth inhibition after 72 hrs by SYBR Green dye-based fluorescence assay; type: functional, organism-based; conditions: C235, 72 h; in short: as §1
# [9] = Selectivity ratio of TC50 for human HepG2 cells to EC50 for Plasmodium falciparum D6; type: ADME, cell-based
SMILES,EC50 [1],EC50 [2],EC50 [3],CC50 at 48 h [4],EC50 [5],EC50 [6],EC50 [7],EC50 [8],selectivity ratio [9]
CCS(=O)(=O)Nc1ccc2c(c1)/C(=C(/Nc1ccc(C)cc1)c1ccccc1)C(=O)N2,2600 nM,2490 nM,1570 nM,3100 nM,370 nM,1610 nM,> 4000 nM,1640 nM,
CCS(=O)(=O)Nc1ccc2c(c1)/C(=C(/Nc1ccc(CN3CCOCC3)cc1)c1ccccc1)C(=O)N2,940 nM,77 nM,,1310 nM,100 nM,54 nM,1680 nM,31 nM,
CC(=O)N1C(=O)/C(=C(\Nc2ccc(CN3CCCCC3)cc2)c2ccccc2)c2cc(N)ccc21,> 4000 nM,241 nM,210 nM,1810 nM,3250 nM,218 nM,> 4000 nM,243 nM,
CCS(=O)(=O)Nc1ccc2c(c1)/C(=C(/Nc1ccccc1)c1ccccc1)C(=O)N2,> 4000 nM,143 nM,117 nM,4700 nM,1440 nM,109 nM,> 4000 nM,118 nM,50
CC/C(Nc1ccc(CN2CCCCC2)cc1)=C1/C(=O)Nc2ccc(NS(=O)(=O)CC)cc21,2800 nM,347 nM,143 nM,> 6000 nM,1790 nM,233 nM,> 4000 nM,255 nM,
CCS(=O)(=O)Nc1ccc2c(c1)/C(=C(/Nc1ccc(N3CCCCC3)cc1)c1ccccc1)C(=O)N2,620 nM,832 nM,735 nM,> 6000 nM,1530 nM,595 nM,> 4000 nM,647 nM,
CCS(=O)(=O)Nc1ccc2c(c1)/C(=C(\C)Nc1ccc(CN3CCCCC3)cc1)C(=O)N2,> 4000 nM,1260 nM,1060 nM,> 6000 nM,3360 nM,1360 nM,> 4000 nM,1190 nM,
CCS(=O)(=O)Nc1ccc2c(c1)/C(=C/Nc1ccc(CN3CCCCC3)cc1)C(=O)N2,2770 nM,273 nM,173 nM,5000 nM,1320 nM,241 nM,> 4000 nM,242 nM,
CO[C@@H](C(=O)N1Cc2n[nH]c(NC(=O)c3ccc(N4CCN(C)CC4)cc3)c2C1)c1ccccc1 [DANUSERTIB],> 21000 nM,,,4000 nM,,857 nM,,,
Nc1ccc2c(c1)/C(=C(/Nc1ccc(CN3CCCCC3)cc1)c1ccccc1)C(=O)N2,790 nM,228 nM,175 nM,> 6000 nM,1160 nM,199 nM,> 4000 nM,176 nM,
CC(=O)Nc1ccc2c(c1)/C(=C(/Nc1ccc(CN3CCCCC3)cc1)c1ccccc1)C(=O)N2,1520 nM,88 nM,56 nM,> 6000 nM,150 nM,68 nM,> 4000 nM,74 nM,
O=C1Nc2ccccc2/C1=C(/Nc1ccc(CN2CCCCC2)cc1)c1ccccc1,770 nM,273 nM,160 nM,> 6000 nM,70 nM,230 nM,> 4000 nM,227 nM,
CC(=O)N1C(=O)/C(=C(\Nc2ccc(CN3CCCCC3)cc2)c2ccccc2)c2cc([N+](=O)[O-])ccc21,1080 nM,307 nM,249 nM,> 6000 nM,130 nM,275 nM,2040 nM,271 nM,
CS(=O)(=O)Nc1ccc2c(c1)/C(=C(/Nc1ccc(CN3CCCCC3)cc1)c1ccccc1)C(=O)N2,390 nM,86 nM,,200 nM,20 nM,52 nM,> 4000 nM,58 nM,
O=C1Nc2ccc(NS(=O)(=O)c3ccccc3)cc2/C1=C(/Nc1ccc(CN2CCCCC2)cc1)c1ccccc1,850 nM,144 nM,82 nM,3290 nM,10 nM,107 nM,1910 nM,120 nM,
Cc1cc(Nc2cc(N3CCN(C)CC3)nc(Sc3ccc(NC(=O)C4CC4)cc3)n2)n[nH]1 [TOZASERTIB],> 21000 nM,,,3300 nM,10000 nM,838 nM,,,
CCCC/C(Nc1ccc(CN2CCCCC2)cc1)=C1/C(=O)Nc2ccc(NS(=O)(=O)CC)cc21,2600 nM,217 nM,148 nM,> 6000 nM,1670 nM,167 nM,> 4000 nM,170 nM,
CCS(=O)(=O)Nc1ccc2c(c1)/C(=C(/Nc1ccc(CN3CCCCC3)cc1)c1ccccc1)C(=O)N2 [HESPERADIN],120 nM,21 nM,14 nM,< 200 nM,60 nM,10 nM,2370 nM,10 nM,
CCS(=O)(=O)Nc1ccc2c(c1)/C(=C(/NC1CCN(C)CC1)c1ccccc1)C(=O)N2,> 4000 nM,> 15000 nM,> 15000 nM,> 10000 nM,> 50000 nM,> 15000 nM,> 4000 nM,> 15000 nM,
